Measured values gathered from unrelated publications.
pIC50: −log10 of the molar value.
Read-out: cell growth or viability

SMILES | cell line | method | time | quantity | result
O=C(Nc1cccc(CO)c1)c1c[nH]c2ccc(Cl)cc12 | SK-N-BE(2)-C | MTT |  | pIC50 | 4.85
Cc1ccncc1-c1ccc2oc(C(=O)c3cc(O)c(O)c(O)c3)cc2c1 | HEK-293T | ATP luminescence | 72 h | IC50 | 0.79 µg/mL
Cc1cnc(NC2CCOCC2)nc1-n1cnc(C(=O)NC(CN)c2cc(F)cc(Cl)c2)c1 (stereo not shown) | KM-H2 | MTS |  | pIC50 | 5.59
COC(=O)CN=c1scc(-c2ccccc2)n1-c1ccccc1 | PANC-03-27 | MTT | 72 h | pIC50 | 4.14
C=CCNC1=C2C[C@@H](C)C[C@H](OC)[C@H](O)[C@@H](C)/C=C(\C)[C@H](OC(N)=O)[C@@H](OC)/C=C\C=C(/C)C(=O)NC(=CC1=O)C2=O | A-431 | MTT |  | pIC50 | 7.17
COC(=O)CN=c1scc(-c2ccccc2)n1-c1ccc(OC)cc1 | PANC-03-27 | MTT | 72 h | pIC50 | 4.94
O=CC[C@@H](O)[C@H](O)[C@H](O)CO | A-431 | MTT | 3 h | pIC50 | < 2.22
COc1cc2nccc(Oc3ccc(NC(=O)C4(C(=O)Nc5ccc(F)cc5)CC4)cc3)c2cc1OC | human Myoblast |  | 72 h | pIC50 | 6.85
Cc1ccc2nc(-c3ccc(Cl)cc3)n(Cc3ccccc3)c2c1 | HepG2 | MTT |  | pIC50 | 5.49
O=C(c1cc(O)c(O)c(O)c1)c1cc2ccccc2o1 | HEK-293T | ATP luminescence | 24 h | IC50 | 1.3 µg/mL
COc1cc(Nc2nccc(-c3cnn4nc(OC)ccc34)n2)cc(C(F)(F)F)c1 | M-07e | ATP luminescence |  | pIC50 | 6.96
COc1cccc(Oc2ccccc2NC(=O)[C@H](C)NC(=O)c2cccc3ccccc23)c1 | SK-N-AS |  |  | pIC50 | 5.82
COc1ccc(C[C]2([Ti+2][C]3(Cc4ccc(OC)cc4)C=CC=C3)C=CC=C2)cc1.[Cl-].[Cl-] | HEK-293T | XTT | 24 h | pIC50 | < 3.70
C[C@H]1Oc2cc(cnc2N)-c2c(nn(C)c2C#N)CN(C)C(=O)c2ccc(F)cc21 | A-431 |  |  | pIC50 | < 5.00
COc1cc(-c2ncn(/C=C\C(=O)OC(C)C)n2)cc(C(F)(F)F)c1 | SKNO-1 |  | 72 h | pIC50 | 7.24
Nc1ccn([C@@H]2O[C@H](CO)[C@@H](O)C2(F)F)c(=O)n1 | PANC-03-27 | MTT | 72 h | pIC50 | 6.38

SMILES | cell line | method | time | quantity | result
CC(=O)CC(=O)[c-]1cccc1.[Fe+2].c1cc[cH-]c1 | PNT2 | MTT | 96 h | pIC50 | < 4.00
C[C@@H](Oc1cc(-c2cnn(C3CCNCC3)c2)cnc1N)c1c(Cl)ccc(F)c1Cl | human Myoblast |  | 72 h | pIC50 | 5.74
CC(C)C[C@H](NC(=O)[C@H](Cc1ccccc1)NC(=O)c1cnccn1)B(O)O | M-07e | ATP luminescence |  | pIC50 | 8.28
Clc1ccc(-c2nc3ccccc3[nH]2)cc1Cl | HepG2 | MTT | 48 h | pIC50 | 5.13
CC(=O)c1ccc(-c2ccc3oc(C(=O)c4cc(O)c(O)c(O)c4)cc3c2)cc1 | HEK-293T | ATP luminescence | 72 h | IC50 | 1.3 µg/mL
COc1cccc2c1C(=O)c1c(O)c3c(c(O)c1C2=O)C[C@@](O)(C(=O)CO)C[C@@H]3O[C@H]1C[C@H](N)[C@H](O)[C@H](C)O1 | NCI-H292 | WST-1 | 72 h | pIC50 | 7.52
COc1cccc(Oc2ccccc2NC(=O)CNC(=O)c2cccc3ccccc23)c1 | SK-N-BE(2)-C |  |  | pIC50 | 6.63
COc1cc2c(Oc3ccc(NC(=O)C4(C(=O)Nc5ccc(F)cc5)CC4)cc3F)ccnc2cc1OCCCN1CCOCC1 | human Myoblast |  | 72 h | pIC50 | 6.92
CC1=CC(C)(C)N(Cc2ccccc2)c2ccc(O)cc21 | Huh-7 | MTT | 72 h | pIC50 | 4.80
O=C(O)c1ccc(NC(=O)c2cc3cc(Cl)ccc3[nH]2)cc1 | SK-N-BE(2)-C | MTT |  | pIC50 | 4.68
[Cl-].[Cl-].[Ti+4].c1cc[cH-]c1.c1cc[cH-]c1 | HEK-293T | XTT | 24 h | pIC50 | < 3.70
COc1ccc(Oc2ccccc2NC(=O)CNC(=O)c2cccc3ccccc23)cc1 | SK-N-AS |  |  | pIC50 | 7.04
CC(C)[C@H](N)C(=O)N1CCC[C@H]1B(O)O | TF-1 | ATP luminescence | 48 h | pIC50 | < 4.22
COC(=O)CN=c1scc(-c2ccccc2)n1-c1ccc(C)cc1 | PANC-03-27 | MTT | 72 h | pIC50 | 4.96
COc1cc([C@@H]2c3cc4c(cc3[C@@H](O[C@@H]3O[C@@H]5CO[C@@H](C)O[C@H]5[C@H](O)[C@H]3O)[C@H]3COC(=O)[C@H]23)OCO4)cc(OC)c1O | CCD-18Co | MTS | 72 h | pIC50 | 4.39
